Source: ChEMBL document CHEMBL4373633, “New methods to assess 6-thiopurine toxicity and expanding its therapeutic application to pancreatic cancer via small molecule potentiators” (Medchemcomm, 2019)
Activity calls are given as the source filed them. No cut-off for these calls is given here.

Tests used:
[1] = Inhibition of Streptococcus pyogenes UDPGDH expressed in Escherichia coli/rat liver microsome UGT-1A assessed as reduction in BDG production at 5 uM by HPLC analysis; format: ADME; conditions: microsomes
In short: (§1)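 Coupled in vitro model in phosphate buffer with alamethicin. Microsomal UGT-1A 4.4 units/mL, 2 mM bilirubin, 10 mM NAD+, 5 mM UDPG, UDPGDH:UGT-1A ratio 1:2200. Reaction started by adding UDPGDH. UDPGA-rescue arm included 15 μM UDPGA. Bilirubin mono- and diglucuronide formation measured by HPLC.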

[2] = molecular target: T1, UDP-glucose 6-dehydrogenase (Streptococcus pyogenes, UniProt P0C0F4); experiment: Inhibition of Streptococcus pyogenes UDPGDH expressed in Escherichia coli assessed as inhibitior constant after 20 to 120 secs by UV-VIS spectroscopic analysis
T1 sequence (P0C0F4 whole entry): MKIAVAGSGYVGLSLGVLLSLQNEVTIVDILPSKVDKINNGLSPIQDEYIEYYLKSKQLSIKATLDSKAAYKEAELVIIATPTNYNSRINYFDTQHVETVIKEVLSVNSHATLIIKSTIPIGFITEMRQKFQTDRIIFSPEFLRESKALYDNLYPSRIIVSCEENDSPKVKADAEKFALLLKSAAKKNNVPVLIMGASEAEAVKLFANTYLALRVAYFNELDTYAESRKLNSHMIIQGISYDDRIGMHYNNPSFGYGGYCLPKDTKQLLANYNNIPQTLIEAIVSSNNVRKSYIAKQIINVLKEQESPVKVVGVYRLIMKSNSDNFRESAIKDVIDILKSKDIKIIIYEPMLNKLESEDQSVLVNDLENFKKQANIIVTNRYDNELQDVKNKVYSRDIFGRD

[3] = Inhibition of Streptococcus pyogenes UDPGDH expressed in Escherichia coli/rat liver microsome UGT-1A assessed as reduction in BDG production at 5 uM in presence of UDPGA by HPLC analysis; format: ADME; conditions: microsomes; in short: as §1
[4] = Inhibition of UDPGDH/UGT-1A in hepatocytes (unknown origin) assessed as reduction in BDG production at 5 uM by HPLC analysis; format: ADME, cell-based; conditions: human
[5] = molecular target: T1, UDP-glucose 6-dehydrogenase; experiment: Inhibition of Streptococcus pyogenes UDPGDH expressed in Escherichia coli assessed as inhibitior constant by mesuring UDPGA production after 20 to 120 secs by HPLC analysis
In short: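 UDPGA formed by UDPGDH was quantified by reverse-phase C18 HPLC at 262 nm against a UDPGA standard curve. Aqueous phase 8 mM imidazole/2.5 mM TBAHS, pH 6.5; organic phase methanol; 0.5 mL/min gradient over a 23 min run. UDPG was varied at several inhibitor levels. Slopes of the lines were plotted against inhibitor concentration, and Ki was taken as the […] x-intercept.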

[6] = Inhibition of UDPGDH/UGT-1A in hepatocytes (unknown origin) assessed as reduction in BMG production at 5 uM in presence of UDPGA by HPLC analysis; format: ADME, cell-based; conditions: human
[7] = Inhibition of Streptococcus pyogenes UDPGDH expressed in Escherichia coli/rat liver microsome UGT-1A assessed as reduction in BMG production at 5 uM in presence of UDPGA by HPLC analysis; format: ADME; conditions: microsomes; in short: as §1
[8] = Inhibition of Streptococcus pyogenes UDPGDH expressed in Escherichia coli/rat liver microsome UGT-1A assessed as reduction in BMG production at 5 uM by HPLC analysis; format: ADME; conditions: microsomes; in short: as §1
[9] = Inhibition of UDPGDH/UGT-1A in hepatocytes (unknown origin) assessed as reduction in BDG production at 25 uM by HPLC analysis; format: ADME, cell-based; conditions: human
MIA PaCa-2 [10] = experiment: Synergistic antiproliferative activity against human MIAPaCa2 cells assessed as cell death at 5 uM after 72 hrs in presence of 50 uM 6TP by alamar blue assay (reference value: 13.8%); format: functional
U-937 [11] = experiment: Synergistic antiproliferative activity against human U937 cells at 2.5 to 5 uM after 72 hrs in presence of 6TP by alamar blue assay based Chou-Talalay method; format: functional, cell-based
MIA PaCa-2 [12] = experiment: Synergistic antiproliferative activity against human MIAPaCa2 cells assessed as cell death at 2.5 uM after 72 hrs in presence of 10 uM 6TP by alamar blue assay (reference value: 6.9%); format: functional
MIA PaCa-2 [13] = experiment: Synergistic antiproliferative activity against human MIAPaCa2 cells assessed as cell death at 2.5 uM after 72 hrs in presence of 25 uM 6TP by alamar blue assay (reference value: 6.4%); format: functional
HeLa [14] = experiment: Synergistic antiproliferative activity against human HeLa cells at 2.5 to 5 uM after 72 hrs in presence of 6TP by alamar blue assay; format: functional, cell-based
MIA PaCa-2 [15] = experiment: Antiproliferative activity against human MIAPaCa2 cells assessed as reduction in cell viability after 72 hrs by alamar blue assay; format: functional, cell-based; conditions: MIA PaCa-2, 72 h
In short: (§2)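 Cell lines from ATCC, grown in medium with FBS and antibiotics at 37 °C, 5% CO2, 95% humidity. Compound DMSO stocks diluted in medium over 31.6 nM–200 μM, tested in triplicate. Plated at 2000 cells/well (adherent) or 3500 (suspension). After 69 h of continuous exposure, Alamar Blue was added for 3 h more. Fluorescence read at ex 560/em 590 nm. IC50 from ≥3 independent experiments.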

MIA PaCa-2 [16] = experiment: Synergistic antiproliferative activity against human MIAPaCa2 cells assessed as cell death at 2.5 uM after 72 hrs in presence of 50 uM 6TP by alamar blue assay (reference value: 13.8%); format: functional
MIA PaCa-2 [17] = experiment: Synergistic antiproliferative activity against human MIAPaCa2 cells assessed as cell death at 5 uM after 72 hrs in presence of 25 uM 6TP by alamar blue assay (reference value: 6.4%); format: functional
MIA PaCa-2 [18] = experiment: Synergistic antiproliferative activity against human MIAPaCa2 cells assessed as cell death at 5 uM after 72 hrs in presence of 100 uM 6TP by alamar blue assay (reference value: 30.7%); format: functional
MIA PaCa-2 [19] = experiment: Synergistic antiproliferative activity against human MIAPaCa2 cells assessed as cell death at 5 uM after 72 hrs in presence of 10 uM 6TP by alamar blue assay (reference value: 6.9%); format: functional
A549 [20] = experiment: Synergistic antiproliferative activity against human A549 cells at 2.5 to 5 uM after 72 hrs in presence of 6TP by alamar blue assay; format: functional, cell-based
A549 [21] = experiment: Antiproliferative activity against human A549 cells assessed as reduction in cell viability after 72 hrs by alamar blue assay; format: functional, cell-based; conditions: A549, 72 h; in short: as §2
MIA PaCa-2 [22] = experiment: Synergistic antiproliferative activity against human MIAPaCa2 cells assessed as cell death at 2.5 uM after 72 hrs in presence of 100 uM 6TP by alamar blue assay (reference value: 30.7%); format: functional
HeLa [23] = experiment: Antiproliferative activity against human HeLa cells assessed as reduction in cell viability after 72 hrs by alamar blue assay; format: functional, cell-based; in short: as §2
REH [24] = experiment: Synergistic antiproliferative activity against human REH cells at 2.5 to 5 uM uM after 72 hrs in presence 6TP by alamar blue assay based alamar blue assay; format: functional, cell-based
U-937 [25] = experiment: Antiproliferative activity against human U937 cells assessed as reduction in cell viability after 72 hrs by alamar blue assay; format: functional, cell-based; conditions: U-937, 72 h; in short: as §2
REH [26] = experiment: Synergistic antiproliferative activity against human REH cells assessed as cell death at 2.5 uM after 72 hrs in presence of 50 uM 6TP by alamar blue assay (reference value: 21.9%); format: functional
REH [27] = experiment: Synergistic antiproliferative activity against human REH cells assessed as cell death at 5 uM after 72 hrs in presence of 10 uM 6TP by alamar blue assay (reference value: 10.8%); format: functional
REH [28] = experiment: Synergistic antiproliferative activity against human REH cells assessed as cell death at 2.5 uM after 72 hrs in presence of 25 uM 6TP by alamar blue assay (reference value: 12.2%); format: functional
REH [29] = experiment: Synergistic antiproliferative activity against human REH cells assessed as cell death at 2.5 uM after 72 hrs in presence of 100 uM 6TP by alamar blue assay (reference value: 49.5%); format: functional
REH [30] = experiment: Synergistic antiproliferative activity against human REH cells assessed as cell death at 5 uM after 72 hrs in presence of 50 uM 6TP by alamar blue assay (reference value: 21.9%); format: functional
REH [31] = experiment: Synergistic antiproliferative activity against human REH cells assessed as cell death at 5 uM after 72 hrs in presence of 100 uM 6TP by alamar blue assay (reference value: 49.5%); format: functional
REH [32] = experiment: Synergistic antiproliferative activity against human REH cells assessed as cell death at 5 uM after 72 hrs in presence of 25 uM 6TP by alamar blue assay (reference value: 12.2%); format: functional
REH [33] = experiment: Synergistic antiproliferative activity against human REH cells assessed as cell death at 2.5 uM after 72 hrs in presence of 10 uM 6TP by alamar blue assay (reference value: 10.8%); format: functional
[34] = Inhibition of Streptococcus pyogenes UDPGDH expressed in Escherichia coli/rat liver microsome UGT-1A assessed as reduction in BMG production at 10 uM by HPLC analysis; format: ADME; conditions: microsomes; in short: as §1
[35] = Inhibition of Streptococcus pyogenes UDPGDH expressed in Escherichia coli/rat liver microsome UGT-1A assessed as reduction in BDG production at 10 uM by HPLC analysis; format: ADME; conditions: microsomes; in short: as §1

Structure (SMILES): O=c1[nH]c(=S)c2[nH]c(=O)[nH]c2[nH]1
- inhibition (INH) [1]: Active
- Ki [2]: 7 µM
- inhibition (INH) [3]: Not Active
- inhibition (INH) [4]: Active
- Ki [5]: 5 µM
- inhibition (INH) [6]: Not Active
- inhibition (INH) [7]: Not Active
- inhibition (INH) [8]: Active

Structure (SMILES): Sc1ncnc2nc[nH]c12 [MERCAPTOPURINE ANHYDROUS]
- Ki [2]: 288 µM
- inhibition (INH) [9]: Active
- Ki [5]: 111 µM

Structure (SMILES): COCOc1cc(OCOC)c(C(=O)/C=C/c2ccccc2)c(OCOC)c1
- Activity (MIA PaCa-2 [10]): 17%
- Activity (U-937 [11]): inactive
- Activity (MIA PaCa-2 [12]): 14.2%
- Activity (MIA PaCa-2 [13]): 15%
- Activity (HeLa [14]): inactive
- IC50 (MIA PaCa-2 [15]): > 20 µM
- Activity (MIA PaCa-2 [16]): 16.9%
- Activity (MIA PaCa-2 [17]): 17.3%
- Activity (MIA PaCa-2 [18]): 19.3%
- Activity (MIA PaCa-2 [19]): 18.4%
- Activity (A549 [20]): inactive
- IC50 (A549 [21]): > 20 µM
- Activity (MIA PaCa-2 [22]): 17.6%
- IC50 (HeLa [23]): 12.2 µM
- Activity (REH [24]): inactive
- IC50 (U-937 [25]): 7.4 µM

Structure (SMILES): COCOc1cc(OC)c(C(=O)/C=C/c2ccccc2)c(OCOC)c1
- Activity (MIA PaCa-2 [10]): 40.8%
- Activity (REH [26]): 22.1%
- Activity (REH [27]): 12.7%
- Activity (U-937 [11]): inactive
- Activity (REH [28]): 13.5%
- Activity (MIA PaCa-2 [12]): 16.5%
- Activity (MIA PaCa-2 [13]): 18.6%
- Activity (HeLa [14]): inactive
- Activity (REH [29]): 51%
- Activity (MIA PaCa-2 [16]): 25.1%
- Activity (REH [30]): 26.1%
- Activity (REH [31]): 51%
- Activity (MIA PaCa-2 [17]): 30%
- Activity (REH [32]): 19.1%
- Activity (MIA PaCa-2 [18]): 61.2%
- Activity (MIA PaCa-2 [19]): 25.4%
- Activity (A549 [20]): inactive
- IC50 (A549 [21]): 7.2 µM
- Activity (MIA PaCa-2 [22]): 49.1%
- Activity (REH [33]): 11.1%

Structure (SMILES): CNC(=O)c1cc(Oc2ccc(NC(=O)Nc3ccc(Cl)c(C(F)(F)F)c3)c(F)c2)ccn1 [REGORAFENIB]
- inhibition (INH) [34]: Active
- inhibition (INH) [35]: Active

Structure (SMILES): COCOc1cc(O)c(C(=O)/C=C/c2ccccc2)c(OCOC)c1
- Activity (MIA PaCa-2 [10]): 13%
- Activity (U-937 [11]): inactive
- Activity (MIA PaCa-2 [12]): 7%
- Activity (MIA PaCa-2 [13]): 7.2%
- Activity (HeLa [14]): inactive
- Activity (MIA PaCa-2 [16]): 9.7%
- Activity (MIA PaCa-2 [17]): 8.2%
- Activity (MIA PaCa-2 [18]): 19.9%
- Activity (MIA PaCa-2 [19]): 8.1%
- Activity (A549 [20]): inactive
- Activity (MIA PaCa-2 [22]): 15.2%
- Activity (REH [24]): inactive
